38 variants from the RNAGym collection of RNA variant scans (doi:10.1126/science.aae0568) can be followed below.

Variants at the floor of the assay were thinned out.

To fix the notation:
B1: tRNA (parent)
chain: GUUCCGUUGGCGUAAUGGUAACGCGUCUCCCUCCUAAGGAGAAGACUGCGGGUUCGAGUCCCGUACGGAACG

In this series the parent is B1. Description: yeast fitness relative to wild type (ratio to wild type); higher = fitter; tRNA-Arg(CCU), competitive growth, 37 C, YPD. Put shortly:
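For this measurement, the tRNA-Arg(CCU) gene was varied by chemical synthesis at a 3% per-site mutation rate across 69 sites, and each variant was placed at the native genomic locus in Saccharomyces cerevisiae. The pooled strains went through a 24-hour competition in YPD at 37°C in six parallel replicates, with amplicons from start and end populations read by 100-nucleotide paired-end sequencing. Darwinian fitness relative to wild type followed from the change in each genotype's frequency. Genotypes needed ≥ 100 starting reads, and estimates < 0.5 were set to 0.5.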
Consider GUUCCGAUGGCGUAAUGGUAACGCGUCUCCCUCCUAAGGAGAAGACUGCGGGUUCGAGUCCCGUCCGGAACG, for which the yeast fitness came out at 0.917. As for GUUCCGAUGGCGUAAUGGUAACGUGUCUCCCUCCUAAGGAGAAGACUGCGGGUUCGAGUCCCGUACGGUACG, the yeast fitness is at most 0.5. Consider GUUCCGAUGGCGUAAUGGUAAGGCGUCUCCCUCCUAAGGAGAAGACUGCGGGUUCGGGUCCCGUACGGAACG, for which the yeast fitness is at most 0.5. The value for GUUCCGAUGGCGUAAUGGUAAGGCGUCUCCCUCCUAAGGAGAAGACUGCGGGUUCGUGUCCCGUACGGAACG was at most 0.5. As to GUUCCGAUGGCGUAAUGGUAACGGGUCUGUCUCCUAAGGCGAAGACUGCGGGUUCGAGUCCCGUACGGAACG, the yeast fitness was determined as 0.96.

Consider GUUCCGAUGGAGUAAUGGUAACGCGUCUCACUCCUAAGGAGAAGACUGCGGGUUCGAGUCCCGUACGGAACG, for which the yeast fitness is at most 0.5. For the variant GUUCCGAUGGCGUAAUGGUAACGCGUCUCCCUCCUUAGGAGAAGGCAGCGGGUUCGAGUCCCGUACGAAACG, the yeast fitness is at most 0.5.

Consider GUUCCGAUGGCGUAAUGGUAAAGCGUCUCUCUCCUAAGGAGAAGACUGCGGGUUCGAGUCUCGUACAUAACG, for which the yeast fitness is at most 0.5.

Regarding GUUCCGAUGGCGUAAUGGUAACGCGUCUCCCUCCUAAGGAGGAGAAUGCGGGUUGGAGUCCCGUACGGAACG, the yeast fitness was at most 0.5. In the case of GUUCCGAUGGCGUAAUGGUAACGCGUCUCCCUCCUAAGGAGACGACUGCGGGUUCGAGUCCCGUACGGAACG, the yeast fitness came out at 0.824. Regarding GUUCCGAUGGCGUAAUGGUAAAGCGUCUACCUCCUAAGGAGAACACUGCGGGUUCGAGUCCCGUACGGAACG, the yeast fitness was at most 0.5. Take GUUCCGAUGGCGUAAUGGUAACGCGUCUCCCUCCUAAGGAGAAGACUGCGGGUUCGAGUCCCGUUCGGAGCG: the yeast fitness came to 0.677. Take GUUCCGAUGGCGUAAUGGUAACGCGUCUCCCUCCUAAGGAGAAGUCUGCGGGUUCGAGUACCGUACGGAACG: the yeast fitness was at most 0.5.

As to GUUCCGAUGGAGUAAUGGUGACACGGCUCCCUCCUAAGGAGAAGACUGCAGAUUCGAGUUGCGUACGGAACG, the yeast fitness was at most 0.5. Take GUUCCGAUGGCGUAAUGGUAAGGCGUCUCCCUCCUAAGGAGAAGACUGCGGGUUCGAGUCCCGUACGGAACG: the yeast fitness stood at 0.669. For GUUCCGAUGGCGUAAUGGUAAAGUGUCUCCCUCCUUAGGAGAAGACUGCGGGUUCGAGUCCCGUACGGAACG the value was at most 0.5; for GUUCCGAUGGCGUAAUGGUAACGCGUCUCCCUCCUAAGGAGAAGACUGCGGGUUCGGGUCCCGUACGGAACG, 0.759; for GUUCCGAUGGCGUAAUGGUAACGCGUCUCCCUCCUAAGGAGAAGACUGCGGGUUCGCGUCCCGUACGGAACG, 0.54. For the variant GUUCCGAUGGCGUAAUGGUAAAGCGUCUCCCUCCUAAGGAGAAGACUGCGGAUUCGAAUCCCGUACGGAACG, the yeast fitness is at most 0.5. As for GUUCCGAUGGCGUAAUGGUAACGCGUCUCCCUCCUAAGGAGAAGACUGCGGGUUCGUGACCCGUACGGCACG, the yeast fitness amounted to 0.702. As for GUUCCGAUGGCGUAAUGGUAACGCGUCUCCCUCCUAAGGUGAAGACUGCGGGUUCGAGUCCCGUACAGAACG, the yeast fitness is at most 0.5. Regarding GUUCCGAUGGCGUAAUGGUAAUGCGUCUCCCUCCUAAGGAGAAGACUGCGGGUCCGAGUCCCGUAUGCUACG, the yeast fitness is 0.567. Regarding GUUCCGAUGGCGUAAUGGUAACGCGUCUCCCUCCUACGGAGACGACUGCGGGUUCGAGUCCCGUACGGAACG, the yeast fitness worked out at 0.583.

As for GUUCCGAUGGCGUAAUGGUAACGCGUCUCCCUCCUAUGGAGAAGACUGCGGGUUCGAGUCCAGUACGGAACG, the yeast fitness is 0.571. With GUUCCGAUGGAGUAAUGGUAACGCGUCUCCCUCCUAAGGAGAAGACUGCGGGUUCGAGUCCCGUACGGAACG, the yeast fitness is at most 0.5. The value for GUUCCGAUGGUGUAAUGGUAACGCGUCUCCCUCCUAAGGAGAAGACUGCGGGUUCGAGUCCCGUACGGAACG was 0.686; that for GUUCCGAUGGUGUAAUGGUAACGCGUCUCCCUCCUUAGGAGAAGACUGCGGGUUCGAGUCCUGUAUGGAACG was at most 0.5; that for GUUCCGAUGGCGUAAUGGUAACGCGUCUCCCUCCUAUGGAGAAGACUGCGGGUUCGAGUCCCGUACGGAACG was 0.696. Turning to GUUCCGAUGGCGUAAUGGUAACGCGUCUCCCUCCUAGGGAGAAGACUGCGGGUUCGAGUCCCGUACGGAACG, the yeast fitness turned out to be 0.585. On to GUUCCGAUGGGGUAAUGGUAACGCGUCUCCGCCCUAAGGAGAUGACUGCGGGUUCGAGUCCCGUACGGAACG, for which the yeast fitness was at most 0.5. As for GUUCCGAUGGCGUAAUGGUAACGUGUCUCUGUCCUAAGGAGAAGACUGCGGGUUCGGGUCCCGUACGGAACG, the yeast fitness is at most 0.5. Turning to GUUCCGAUGGCGUAAUGGUAACGCGUCUCCCUCCUAAGGUGAAGACUGCGGGUUGGAGUCCCCUACGGAACG, the yeast fitness was at most 0.5. With GUUCCGAUGGCGUAAUGGUAACGCGUCUCCCUCCUAAGGAGAAGCCUGCGGGUUCGAGUCCCGUAUGGAACG, the yeast fitness worked out at 0.535. For GUUCCGAUGGCGUAAUGGUAACGCGUCUCCCUCCUAAGGAGAAGUCUGCGGGUUCGAGUCCCGUACGGAACG, the yeast fitness is 0.672. With GUUCCGAUGGCGUAAUGGUAACGCGUCUCCCUCCUAAGGAGUAGACUGCGGGUUCGAGUCCCGUACGGAACG, the yeast fitness turned out to be 0.696.

For the variant GUUCCGAUGGCGUAAUGGUAACGCGUCUCCCUCCUAAGGAGAAGGCUGCGGGUUCGAGUCGCGUACGGAACG, the yeast fitness is at most 0.5. For the variant GUUCCGAUGGCGUAAUGGUAACGCGUCUCCCUCCUAAGGUGAAGACUGCGGGUUCGAGUCGCGUACUGAACG, the yeast fitness was at most 0.5. For GUUCCGAUGGCGUAAUGGUAACGCGUCUCCCUCCUAGGGGGAAGACUGCGGGUUCGAGUCCCGUACGGUACG, the yeast fitness was at most 0.5.
